Columns and labels:
[1] = Growth inhibition of Escherichia coli harboring AcrB deletion mutant at 64 ug/ml after 18 hrs by broth microdilution assay; conditions: dose 64 µg/ml
Outline: (§1)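 MIC determined by 96-well broth microdilution in E. coli BW25113 expressing AcrB ((+)AcrB) and an isogenic acrB-deleted strain ((-)AcrB). Used to set the compound concentrations for synergy testing that produce no direct antibacterial effect.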

[2] = Growth inhibition of Escherichia coli BW25113 expressing AcrB at 512 ug/ml after 18 hrs by broth microdilution assay; conditions: dose 512 µg/ml; outline: as §1

| SMILES | growth inhibition (GI) [1] | growth inhibition (GI) [2] |
| --- | --- | --- |
| Oc1ccc(CCCCc2ccc(F)cc2)cc1O | Non-Toxic | Non-Toxic |
| Oc1ccc(CCCCc2ccc(O)c(O)c2)cc1 | Non-Toxic | Non-Toxic |
| Oc1ccc(CCCCc2ccccc2)cc1O | Non-Toxic | Non-Toxic |
| CC(C)c1ccc(CCCCc2ccc(O)c(O)c2)cc1 | Non-Toxic | Non-Toxic |
| Oc1ccc(CCCCc2cccc3ccccc23)cc1O | Non-Toxic | Non-Toxic |
| Cn1cc(CCCCc2ccc(O)c(O)c2)c2ccccc21 | Non-Toxic | Non-Toxic |
| Oc1ccc(CCCCc2ccc(-c3ccccc3)cc2)cc1O | Non-Toxic | Non-Toxic |
| Oc1ccc(CCCC(c2ccccc2)c2ccccc2)cc1O | Non-Toxic | Non-Toxic |
| Oc1ccc(CCCCc2ccccn2)cc1O | Non-Toxic | Non-Toxic |
| CC(C)(C)c1ccc(CCCCc2ccc(O)c(O)c2)cc1 | Non-Toxic | Non-Toxic |
| Oc1ccc(CCCCc2ccncc2)cc1O | Non-Toxic | Non-Toxic |
| Cc1ccc(CCCCc2ccc(O)c(O)c2)cc1 | Non-Toxic | Non-Toxic |
| Oc1ccc2cc(CCCCc3ccc(O)c(O)c3)ccc2c1 | Non-Toxic | Non-Toxic |
| Oc1ccc(CCCCc2c3ccccc3cc3ccccc23)cc1O | Non-Toxic | Non-Toxic |
| Oc1ccc(CCCCc2ccco2)cc1O | Non-Toxic | Non-Toxic |
| CC(C)(C)c1ccc(C(=O)NCCc2ccc(O)c(O)c2)cc1 | Non-Toxic | Non-Toxic |
| CC(C)CCn1cc(CCCCc2ccc(O)c(O)c2)c2ccccc21 | Non-Toxic | Non-Toxic |
| Nc1ccc(CCCCc2ccc(O)c(O)c2)cc1 | Non-Toxic | Non-Toxic |

From ChEMBL document CHEMBL4680134, “Structural optimization of natural product nordihydroguaretic acid to discover novel analogues as AcrB inhibitors” (Eur J Med Chem, 2020)
